Experimental data as given in ChEMBL document CHEMBL1155944 (J Med Chem, 2008).
The source made the active and inactive calls. The rule behind the calls is not given here.

Legend:
[1] = molecular target: Gamma-aminobutyric acid receptor subunit alpha-6 (Rattus norvegicus) (UniProt P30191); assay: Displacement of [3H]Muscimol from GABAAalpha6 receptor in Sprague-Dawley rat brain cerebellum membrane at 1 mM; type: tissue-based
Method in brief: (§1)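 Well-washed membranes from adult male Sprague-Dawley rat cortex or cerebellum (50–200 μg protein). Incubated 60 min on ice in 50 mM Tris/citrate, pH 7.3, with 6 nM [3H]muscimol and test compound. […] Filtered and counted by scintillation. IC50 and pseudo-Hill coefficient obtained by nonlinear regression.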

[2] = species on record: Rattus norvegicus; assay: Displacement of [3H]Muscimol from GABAA alpha-1-alpha-5 receptor in Sprague-Dawley rat brain cortex membrane at 100 uM; method in brief: as §1
[3] = species on record: Rattus norvegicus; assay: Displacement of [3H]Muscimol from GABAA alpha-1-alpha-5 receptor in Sprague-Dawley rat brain cortex membrane at 1 mM; method in brief: as §1
[4] = molecular target: Gamma-aminobutyric acid receptor subunit alpha-6 (Rattus norvegicus) (UniProt P30191); assay: Displacement of [3H]Muscimol from GABAAalpha6 receptor in Sprague-Dawley rat brain cerebellum membrane at 100 uM; type: tissue-based; method in brief: as §1
[5] = (§2) Displacement of [3H]Muscimol from GABAA alpha-1-alpha-5 receptor in Sprague-Dawley rat brain cortex membrane; method in brief: as §1
[6] = species on record: Rattus norvegicus; assay: as §2; method in brief: as §1
[7] = molecular target: Gamma-aminobutyric acid receptor subunit alpha-6 (Rattus norvegicus) (UniProt P30191); assay: (§3) Displacement of [3H]Muscimol from GABAAalpha6 receptor in Sprague-Dawley rat brain cerebellum membrane; type: tissue-based; method in brief: as §1
[8] = molecular target: Gamma-aminobutyric acid receptor subunit alpha-6 (Rattus norvegicus, UniProt P30191); assay: as §3; type: tissue-based; method in brief: as §1
[9] = molecular target: Gamma-aminobutyric acid receptor subunit alpha-6 (Rattus norvegicus) (UniProt P30191); assay: Intrinsic activity at recombinant rat GABAA alpha-6-beta-3-gamma-2 receptor expressed in HEK293 cells assessed as induction of current at 1 mM by whole-cell patch-clamp technique relative to GABA; type: cell-based
Method in brief: (§4)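 Rat αiβ3γ2S receptors transiently expressed in HEK293 cells, with EGFP marking transfected cells, recorded 2 days after transfection. Whole-cell patch clamp in HEPES saline, pH 7.35. Drug applied alone at 1, 10, 100 and 1000 μM. […] Data from at least four cells.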

[10] = molecular target: GABA A receptor alpha-5/beta-3/gamma-2 (Rattus norvegicus) (UniProt P18508+P19969+P63079); assay: Intrinsic activity at recombinant rat GABAA alpha-5-beta-3-gamma-2 receptor expressed in HEK293 cells assessed as induction of current at 1 mM by whole-cell patch-clamp technique relative to GABA; type: cell-based; method in brief: as §4
[11] = molecular target: Gamma-aminobutyric acid receptor subunit alpha-4 (Rattus norvegicus) (UniProt P28471); assay: Intrinsic activity at recombinant rat GABAA alpha-4-beta-3-gamma-2 receptor expressed in HEK293 cells assessed as induction of current at 1 mM by whole-cell patch-clamp technique relative to GABA; type: cell-based; method in brief: as §4
[12] = molecular target: GABA-A receptor; alpha-1/beta-2/gamma-2 (Rattus norvegicus) (UniProt P18508+P62813+P63138); assay: Intrinsic activity at recombinant rat GABAA alpha-1-beta-3-gamma-2 receptor expressed in HEK293 cells assessed as induction of current at 1 mM by whole-cell patch-clamp technique relative to GABA; type: cell-based; method in brief: as §4
[13] = molecular target: T1, GABA A receptor alpha-2/beta-2/gamma-2 (Rattus norvegicus) (UniProt P18508+P23576+P63138); assay: Intrinsic activity at recombinant rat GABAA alpha-2-beta-3-gamma-2 receptor expressed in HEK293 cells assessed as induction of current at 1 mM by whole-cell patch-clamp technique relative to GABA; type: cell-based; method in brief: as §4
[14] = molecular target: Gamma-aminobutyric acid receptor subunit alpha-3 (Rattus norvegicus) (UniProt P20236); assay: Intrinsic activity at recombinant rat GABAA alpha-3-beta-3-gamma-2 receptor expressed in HEK293 cells assessed as induction of current at 1 mM by whole-cell patch-clamp technique relative to GABA; type: cell-based; method in brief: as §4
[15] = molecular target: Gamma-aminobutyric acid receptor subunit alpha-6 (Rattus norvegicus) (UniProt P30191); assay: Antagonist activity at recombinant rat GABAA alpha-6-beta-3-gamma-2 receptor expressed in HEK293 cells assessed as inhibition of GABA-induced current at 1 mM by whole-cell patch-clamp technique; type: functional, cell-based; parameters: scale not given: the % may be the effect or the level left
Method in brief: (§5)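 HEK293 cells transiently transfected by calcium phosphate with rat αi, β3, γ2S and EGFP cDNAs, recorded 2 days later. Whole-cell patch clamp in HEPES saline, pH 7.35. […] Response expressed relative to the GABA-alone current. Data from at least four cells.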

[16] = molecular target: T1, GABA A receptor alpha-2/beta-2/gamma-2 (Rattus norvegicus); assay: Antagonist activity at recombinant rat GABAA alpha-2-beta-3-gamma-2 receptor expressed in HEK293 cells assessed as inhibition of GABA-induced current at 1 mM by whole-cell patch-clamp technique; type: functional, cell-based; parameters: scale not given: the % may be the effect or the level left; method in brief: as §5
[17] = molecular target: Gamma-aminobutyric acid receptor subunit alpha-4 (Rattus norvegicus) (UniProt P28471); assay: Antagonist activity at recombinant rat GABAA alpha-4-beta-3-gamma-2 receptor expressed in HEK293 cells assessed as inhibition of GABA-induced current at 1 mM by whole-cell patch-clamp technique; type: functional, cell-based; parameters: scale not given: the % may be the effect or the level left; method in brief: as §5
[18] = tested on: Oocyte; assay: Activity at rat GABAA alpha-1R66C-beta-2 receptor mutant expressed in Xenopus laevis oocytes assessed as inhibition of GABA-induced current at -60 mV by Two-Electrode voltage clamp method; type: cell-based
[19] = tested on: Oocyte; assay: Activity at rat GABAA alpha-1T129C-beta-2 receptor mutant expressed in Xenopus laevis oocytes assessed as inhibition of GABA-induced current at -60 mV by Two-Electrode voltage clamp method; type: cell-based

Gamma-aminobutyric acid receptor subunit alpha-6 (Rattus norvegicus), sequence (P30191 whole entry): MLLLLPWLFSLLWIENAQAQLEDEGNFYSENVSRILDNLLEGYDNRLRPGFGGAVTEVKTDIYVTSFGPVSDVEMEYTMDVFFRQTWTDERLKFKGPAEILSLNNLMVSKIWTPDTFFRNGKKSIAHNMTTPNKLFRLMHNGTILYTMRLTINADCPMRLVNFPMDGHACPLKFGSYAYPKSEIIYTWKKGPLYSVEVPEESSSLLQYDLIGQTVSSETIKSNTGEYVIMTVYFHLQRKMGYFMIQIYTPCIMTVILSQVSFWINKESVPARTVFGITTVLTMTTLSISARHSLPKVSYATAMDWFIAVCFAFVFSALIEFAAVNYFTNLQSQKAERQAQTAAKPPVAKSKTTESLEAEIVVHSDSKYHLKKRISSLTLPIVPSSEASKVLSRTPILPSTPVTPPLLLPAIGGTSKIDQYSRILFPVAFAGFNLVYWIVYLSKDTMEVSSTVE
Gamma-aminobutyric acid receptor subunit alpha-6, sequence (P30191 whole entry): as above
Gamma-aminobutyric acid receptor subunit alpha-4 (Rattus norvegicus), sequence (P28471 whole entry): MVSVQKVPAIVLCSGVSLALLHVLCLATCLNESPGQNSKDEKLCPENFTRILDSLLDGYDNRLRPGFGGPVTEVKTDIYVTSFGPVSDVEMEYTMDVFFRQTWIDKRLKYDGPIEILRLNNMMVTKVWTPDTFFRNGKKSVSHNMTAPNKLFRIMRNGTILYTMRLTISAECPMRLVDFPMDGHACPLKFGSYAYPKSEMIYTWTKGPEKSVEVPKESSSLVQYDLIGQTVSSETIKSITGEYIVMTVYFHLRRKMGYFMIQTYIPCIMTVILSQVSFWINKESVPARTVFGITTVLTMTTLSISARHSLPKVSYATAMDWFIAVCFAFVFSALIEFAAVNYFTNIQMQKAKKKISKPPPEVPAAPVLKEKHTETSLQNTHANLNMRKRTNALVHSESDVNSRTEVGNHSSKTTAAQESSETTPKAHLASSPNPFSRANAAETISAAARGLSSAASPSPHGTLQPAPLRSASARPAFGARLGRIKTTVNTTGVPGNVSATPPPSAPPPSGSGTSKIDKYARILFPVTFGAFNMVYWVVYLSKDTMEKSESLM
Gamma-aminobutyric acid receptor subunit alpha-3 (Rattus norvegicus), sequence (P20236 whole entry): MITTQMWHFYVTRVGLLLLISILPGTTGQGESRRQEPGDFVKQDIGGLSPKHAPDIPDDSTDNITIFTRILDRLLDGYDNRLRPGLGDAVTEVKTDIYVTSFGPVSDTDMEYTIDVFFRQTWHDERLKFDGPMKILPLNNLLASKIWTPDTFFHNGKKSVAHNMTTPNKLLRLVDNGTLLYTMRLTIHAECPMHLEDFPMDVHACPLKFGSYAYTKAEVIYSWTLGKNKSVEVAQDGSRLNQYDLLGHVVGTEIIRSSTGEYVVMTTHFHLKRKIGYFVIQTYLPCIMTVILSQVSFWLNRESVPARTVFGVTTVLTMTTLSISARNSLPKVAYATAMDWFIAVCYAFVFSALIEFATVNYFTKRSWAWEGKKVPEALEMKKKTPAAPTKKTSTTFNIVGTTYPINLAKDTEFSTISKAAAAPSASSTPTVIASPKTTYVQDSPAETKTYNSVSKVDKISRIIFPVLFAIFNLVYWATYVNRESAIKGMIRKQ

| Structure (SMILES) | inhibition [1] | inhibition [2] | inhibition [3] | inhibition [4] | other results |
| --- | --- | --- | --- | --- | --- |
| Oc1nnc(C2CCNCC2)n1Cc1ccccc1 | 52% | 18% | 56% | 14% |  |
| c1ccc(CN2CCC(c3nnco3)CC2)cc1 | -5% | -5% | 1% | 1% |  |
| CN(C)Cc1nnc(S)o1 | 37% | 22% | 47% | 3% |  |
| CN1CCC(c2nnc(S)o2)CC1 | 27% | 6% | 48% | 8% |  |
| CN(C)Cc1nnc(O)o1 | 26% | 3% | 27% | 5% |  |
| NCCc1nnc(O)o1 | 98% | 85% | 100% | 89% | IC50 [5]: 9.4 µM; logIC50 [6]: 0.971; logIC50 [7]: 0.868; IC50 [8]: 7.4 µM |
| Oc1nnc(C2CCCCC2)o1 | 1% | 18% | -2% |  |  |
| NCc1nnc(S)n1Cc1ccccc1 |  |  |  |  | Activity [1]: inactive; Activity [2]: inactive; Activity [3]: inactive; Activity [4]: inactive |
| CNCc1nnc(O)o1 | 64% | 14% | 58% | 22% |  |
| NCCc1nnc(S)o1 | 67% | 9% | 61% | 23% |  |
| CNCc1nnc(S)o1 | 16% | 17% | 24% | 9% |  |
| Cc1nnc(C2CCNCC2)o1 | 91% | 48% | 87% | 56% | IC50 [5]: 109 µM; logIC50 [6]: 2.04; logIC50 [7]: 1.88; IC50 [8]: 76 µM; Activity [9]: 29%; Activity [10]: < 10%; Activity [11]: < 10%; Activity [12]: < 10%; Activity [13]: < 10%; Activity [14]: < 10% |
| C[C@@H](N)c1nnc(O)o1 | 34% | 26% | 16% | 13% |  |
| Oc1nnc(C2CCN(Cc3ccccc3)CC2)o1 | 30% | 12% | 50% | 7% |  |
| S=c1[nH]nc(C2CCCCC2)o1 | -3% | 10% | 18% | 0% |  |
| Sc1nnc(C2CCCNC2)o1 (stereo not given) | 42% | 12% | 51% | 15% |  |
| Oc1nnc(C2CCNCC2)o1 | 77% | 38% | 79% | 38% | IC50 [5]: 183 µM; logIC50 [6]: 2.26; logIC50 [7]: 2.09; IC50 [8]: 123 µM; Activity [15]: 41%; Activity [16]: 42%; Activity [17]: 52%; Activity [10]: 34%; Activity [13]: 17%; Activity [14]: 18% |
| Sc1nnc([C@@H]2CCCN2)o1 | 31% | 21% | 36% | -2% |  |
| Sc1nnc(C2CCNCC2)n1Cc1ccccc1 |  | -6% |  | 13% |  |
| Oc1nnc(C2CCCNC2)o1 (stereo not given) | 10% | 1% | 24% | 9% |  |
| Oc1nnc([C@@H]2CCCN2)o1 | 13% | 5% | 10% | 8% |  |
| Cc1nnc(S)o1 | -3% | 20% | 10% | -4% |  |
| Sc1nnc(C2CCN(Cc3ccccc3)CC2)o1 | 30% | 3% | 33% | 6% |  |
| Cc1nnc(O)o1 | 4% | 7% | 26% | 3% |  |
| NCc1nnc(S)o1 | 95% | 58% | 99% | 61% | IC50 [5]: 57 µM; logIC50 [6]: 1.76; logIC50 [7]: 1.69; IC50 [8]: 49 µM |
| CN1CCC(c2nnc(O)o2)CC1 | 26% | 4% | 27% | 6% |  |
| NCc1nnc(O)n1Cc1ccccc1 | 2% | 4% | 11% | 1% |  |
| CS(=O)(=S)OCCNC(=O)CCCC[C@@H]1SC[C@@H]2NC(=O)N[C@@H]21 (stereo not given in full) |  |  |  |  | inhibition [18]: 75%; inhibition [19]: 60% |
